These results are taken from ChEMBL document CHEMBL1145044, “Novel cationic transport agents for oligonucleotide delivery into primary leukemic cells” (J Med Chem, 2003).

The nature of data set [1]: Cytotoxicity for relative cell viability compared to untreated control in BM2 cells by MTT assay. The data set is classed as functional, cell-based, Gallus gallus. The essentials: (§1)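 MTT reduction by cells exposed to transport agent alone, expressed relative to untreated control cells (100%). The value reported is the agent concentration at which relative viability falls to 50%.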
On the technique in general: Formazan colour is commonly taken as a measure of viable cells.

The nature of data set [2]: Cytotoxicity for relative cell viability compared to untreated control in CEF cells by MTT assay. The data set is classed as functional, cell-based, Gallus gallus.
A short description of data set [3]: Relative uptake of ODN in BM2 cells incubated with 0.25 uMol/L of P32-labeled v-myb antisense ODN for 2 hr at a concentration of 2.5 uMol/L. The data set is classed as functional, Gallus gallus. The essentials:
(§2)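 Cells were seeded at 1 × 10^6 per well in medium with 10% serum one day ahead. 0.25 µM ³²P-end-labeled v-myb antisense ODN was complexed with agent (final 2.5 µM) in serum-free medium for 30 min at room temperature. Cells were then exposed for 2 h at 37 °C or 41 °C depending on cell type. Membrane-bound ODN was stripped by acid-salt elution. Cells were lysed in proteinase K buffer and counted by liquid scintillation. Uptake is relative to free ODN, mean of ≥3 independent experiments.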

The nature of data set [4]: Apparent association constant was determined. The data set is classed as ADME.
A short description of data set [5]: Cytotoxicity for relative cell viability compared to untreated control in Primary leukemic cells(PLC) by MTT assay. The data set is classed as functional, cell-based, Gallus gallus. An outline of the steps:
as §1

Data set [6] is described as follows: Relative uptake of ODN in Primary leukemic cells(PLC) incubated with 0.25 uMol/L of P32-labeled v-myb antisense ODN for 2 hr at a concentration of 2.5 uMol/L. The data set is classed as functional, Gallus gallus. The essentials:
as §2

As for `I.I.I.I.O=C(NCCNC1=NCCCN1)c1ccc(-c2c3nc(c(-c4ccc(C(=O)NCCNC5=NCCCN5)cc4)c4ccc([nH]4)c(-c4ccc(C(=O)NCCNC5=NCCCN5)cc4)c4ccc([nH]4)c(-c4ccc(C(=O)NCCNC5=NCCCN5)cc4)c4nc2C=C4)C=C3)cc1`, the IC50 in data set [1], in data set [2] and in data set [5] was more than 20 uM l-1 in each case. The “Relative ODN uptake” value in data set [3] was determined as 10.8; in data set [6] it was 43.2. Also, the K ass in data set [4] turned out to be 268000 M⁻¹.
In the case of `CCC1=C(C)C2=N/C1=C\c1[nH]c(c(CCC(=O)NCCOCCOCCN)c1C)/C=c1\[nH]/c(c(CC)c1CC)=C\c1[nH]c(c(C)c1CCC(=O)NCCOCCOCCN)/C=C1\N=C(C2)C(C)=C1CC`, the results for the IC50 in data set [2] and in data set [5] were 10 uM l-1 and 14 uM l-1, respectively. Moreover, the “Relative ODN uptake” value in data set [6] was determined as 4.4.
With `C[N+](C)(C)Cc1ccc(-c2c3nc(c(-c4ccc(C[N+](C)(C)C)cc4)c4ccc([nH]4)c(-c4ccc(C[N+](C)(C)C)cc4)c4ccc([nH]4)c(-c4ccc(C[N+](C)(C)C)cc4)c4nc2C=C4)C=C3)cc1.[Cl-].[Cl-].[Cl-].[Cl-]`, the IC50 was 10 uM l-1 in data set [1], 10 uM l-1 in data set [2] and 12 uM l-1 in data set [5]. The results for the “Relative ODN uptake” value in data set [3] and in data set [6] were 2.5 and 4.2, respectively.
Regarding `CCC1=C(C)C2=N/C1=C\c1[nH]c(c(CCC(=O)N(C)CC(O)C(O)C(O)C(O)CO)c1C)/C=c1\[nH]/c(c(CC)c1CC)=C\c1[nH]c(c(C)c1CCC(=O)N(C)CC(O)C(O)C(O)C(O)CO)/C=C1\N=C(C2)C(C)=C1CC` (configuration not stated), the IC50 in data set [1] is listed as 10 uM l-1; in data set [2], 10 uM l-1; in data set [5] it was 4.2 uM l-1. Further, the “Relative ODN uptake” value in data set [6] is 9.1.
Regarding `Cl.Cl.Cl.Cl.O=C(NCC1CCN2CCC(CO)N=C2N1)c1ccc(-c2c3nc(c(-c4ccc(C(=O)NCC5CCN6CCC(CO)N=C6N5)cc4)c4ccc([nH]4)c(-c4ccc(C(=O)NCC5CCN6CCC(CO)N=C6N5)cc4)c4ccc([nH]4)c(-c4ccc(C(=O)NCC5CCN6CCC(CO)N=C6N5)cc4)c4nc2C=C4)C=C3)cc1` (configuration not stated), the IC50 is reported as 15 uM l-1 in data set [1], 15 uM l-1 in data set [2] and more than 20 uM l-1 in data set [5]. Besides, the “Relative ODN uptake” value in data set [6] worked out at 13.4.
As for `CCC1=C(C)C2=N/C1=C\c1[nH]c(c(CCC(=O)NCCc3c[nH]cn3)c1C)/C=c1\[nH]/c(c(CC)c1CC)=C\c1[nH]c(c(C)c1CCC(=O)NCCc1c[nH]cn1)/C=C1\N=C(C2)C(C)=C1CC`, the IC50 in data set [2] and in data set [5] was 8.5 uM l-1 in each case. The “Relative ODN uptake” value in data set [6] was found to be 2.1.
With `Br.OC[C@@H]1CCN2CC[C@@H](CO)NC2N1`, the “Relative ODN uptake” value in data set [3] worked out at 2.5; in data set [6], 0.77. Also, the IC50 in data set [5] was determined as 8.5 uM l-1.
On to `I.NCCNC1=NCCCN1`, for which the IC50 in data set [2] is recorded as 20 uM l-1; in data set [5], more than 20 uM l-1. For the same compound, the entries for the “Relative ODN uptake” value in data set [3] and in data set [6] were 5.1 and 3.2, respectively.
Consider `Cc1ccc(-c2c3nc(c(-c4ccc(C[N+](C)(C)C)cc4)c4ccc([nH]4)c(-c4ccc(C)cc4)c4ccc([nH]4)c(-c4ccc(C[N+](C)(C)C)cc4)c4nc2C=C4)C=C3)cc1.[Cl-].[Cl-]`, for which the IC50 in data set [1], in data set [2] and in data set [5] was more than 20 uM l-1 in each case. For the same compound, the “Relative ODN uptake” value came to 16.7 in data set [3] and 67.5 in data set [6]. In data set [4], the K ass stood at 2.2e+06 M⁻¹.
`CCc1c(C(=O)NC(=N)N)[nH]c(Cc2[nH]c(C(=O)NC(=N)N)c(CC)c2C)c1C.Cl.Cl`: the values for the IC50 in data set [1], in data set [2] and in data set [5] were more than 10 uM l-1, 15 uM l-1 and more than 20 uM l-1, respectively. Moreover, the “Relative ODN uptake” value in data set [3] came to 1.3; in data set [6], 1.8.
For `C[n+]1ccc(-c2c3nc(c(-c4cc[n+](C)cc4)c4ccc([nH]4)c(-c4cc[n+](C)cc4)c4ccc([nH]4)c(-c4cc[n+](C)cc4)c4nc2C=C4)C=C3)cc1` [TMPYP4], the IC50 in data set [2] is on record as 15 uM l-1; in data set [5], more than 20 uM l-1. Further, the “Relative ODN uptake” value in data set [3] was 3.8; in data set [6], 1.2.
